In ChEMBL document CHEMBL1135874, “Novel agents combining platelet activating factor (PAF) receptor antagonist with thromboxane synthase inhibitor (TxSI)” (Bioorg Med Chem Lett, 2002):
pIC50: −log10 of the molar value.

Key:
Thromboxane-A synthase = target: T1, Thromboxane-A synthase (Homo sapiens, UniProt P24557); test: In vitro inhibition of thromboxane synthase (TXA2) in human platelet microsomes [reduced formation of TXB2 from prostaglandin H2(PGH2)]; type: functional, Microsome; settings: read-out: IC50
T1 sequence (P24557 whole entry): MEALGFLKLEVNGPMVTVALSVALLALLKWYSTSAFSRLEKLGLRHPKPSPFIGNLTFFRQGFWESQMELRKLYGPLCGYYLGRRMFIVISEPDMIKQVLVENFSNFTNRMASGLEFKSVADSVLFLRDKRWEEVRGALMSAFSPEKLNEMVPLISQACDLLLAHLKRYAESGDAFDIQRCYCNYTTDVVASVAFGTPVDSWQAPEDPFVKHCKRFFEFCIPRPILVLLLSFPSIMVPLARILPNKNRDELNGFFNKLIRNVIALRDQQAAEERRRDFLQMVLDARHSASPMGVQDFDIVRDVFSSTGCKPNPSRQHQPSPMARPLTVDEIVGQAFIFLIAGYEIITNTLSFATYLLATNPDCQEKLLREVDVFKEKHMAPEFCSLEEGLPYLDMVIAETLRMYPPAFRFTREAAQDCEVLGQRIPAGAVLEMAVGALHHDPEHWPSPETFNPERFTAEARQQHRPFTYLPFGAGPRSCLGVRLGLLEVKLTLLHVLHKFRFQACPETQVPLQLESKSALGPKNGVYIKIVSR

[1] = target: T2, Thromboxane-A synthase (Rattus norvegicus) (UniProt P49430); test: Thromboxane synthase inhibitor (TxSI) activity assessed by ex vivo inhibition of serum TXB2 production in rat after Intravenous administration; type: functional, organism-based
T2 sequence (whole entry): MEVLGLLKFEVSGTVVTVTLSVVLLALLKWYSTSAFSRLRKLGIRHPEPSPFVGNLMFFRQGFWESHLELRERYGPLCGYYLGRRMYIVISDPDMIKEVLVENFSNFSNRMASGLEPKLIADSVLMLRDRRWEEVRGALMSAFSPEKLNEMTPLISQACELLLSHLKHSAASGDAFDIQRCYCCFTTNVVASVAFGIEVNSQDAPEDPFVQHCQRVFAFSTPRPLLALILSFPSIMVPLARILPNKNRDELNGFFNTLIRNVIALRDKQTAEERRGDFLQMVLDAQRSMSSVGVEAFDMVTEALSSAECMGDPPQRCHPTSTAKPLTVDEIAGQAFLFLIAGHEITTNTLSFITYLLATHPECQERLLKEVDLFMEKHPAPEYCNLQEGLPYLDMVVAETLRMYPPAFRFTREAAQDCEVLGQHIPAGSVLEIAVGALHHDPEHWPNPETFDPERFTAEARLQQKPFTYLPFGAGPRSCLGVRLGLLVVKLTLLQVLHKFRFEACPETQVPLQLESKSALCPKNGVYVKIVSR
Method in brief: (§1)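 Rats dosed intravenously or orally. Blood was then taken, and serum TxB2 production was measured ex vivo. Values are reported as ED50 doses in mg/kg. Oral testing used the same method as intravenous testing.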

[2] = target: Platelet-activating factor receptor (Mus musculus) (UniProt Q62035); test: Antagonism of Platelet activating factor (PAF) activity in mice after oral administration, assayed by PAF-induced death; type: functional, organism-based
Method in brief: (§2)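 Mice dosed with test agent intravenously or orally, then injected with a lethal dose of PAF. Protection from PAF-induced death was scored. ED50 was taken as the dose that reduced mortality by 50%. Oral testing used the same method as intravenous testing.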

[3] = target: Platelet-activating factor receptor (Mus musculus) (UniProt Q62035); test: Antagonism of Platelet activating factor (PAF)in mice after Intravenous administration, assayed by PAF-induced death; type: functional, organism-based; method in brief: as §2
[4] = Inhibition of Platelet activating factor (PAF)- induced platelet aggregation in rabbit platelet rich plasma (PRP); type: functional
[5] = target: T2, Thromboxane-A synthase (Rattus norvegicus); test: Thromboxane synthase inhibitor (TxSI) activity was assessed by ex vivo inhibition of serum TXB2 production in rat after oral administration; type: functional, organism-based; method in brief: as §1

Platelet-activating factor receptor (Mus musculus), sequence (Q62035 whole entry): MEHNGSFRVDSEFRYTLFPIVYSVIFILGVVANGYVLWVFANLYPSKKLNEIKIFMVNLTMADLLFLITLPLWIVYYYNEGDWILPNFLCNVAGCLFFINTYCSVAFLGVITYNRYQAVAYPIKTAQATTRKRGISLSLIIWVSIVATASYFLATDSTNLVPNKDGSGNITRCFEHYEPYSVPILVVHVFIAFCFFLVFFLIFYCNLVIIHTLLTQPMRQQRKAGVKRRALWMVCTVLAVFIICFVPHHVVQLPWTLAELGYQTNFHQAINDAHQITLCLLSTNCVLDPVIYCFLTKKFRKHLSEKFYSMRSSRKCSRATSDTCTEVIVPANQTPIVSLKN

Structure (SMILES)	pIC50 (Thromboxane-A synthase)	ED50 [1] [mg/kg]	ED50 [2] [mg/kg]	ED50 [3] [mg/kg]	pIC50 [4]	ED50 [5] [mg/kg]
CCOC(=O)CCCCO/N=C(\c1ccc(COCC(=O)N2CCc3c(sc4c3C(c3ccccc3Cl)=NC(C)c3nnc(C)n3-4)C2)cc1)c1cccnc1 (stereo not drawn)	7.24	> 1	> 10	4.2	7.22	–
Cc1nnc2n1-c1sc3c(c1C(c1ccccc1Cl)=NC2C)CCN(Cc1cccc(/C(=N\OCCCCC(=O)OCCCc2cccnc2)c2cccnc2)c1)C3 (stereo not drawn)	< 6.00	> 1	> 10	0.54	7.19	–
CCOC(=O)CCCCO/N=C(\c1ccc(CN2CCc3c(sc4c3C(c3ccccc3Cl)=NC(C)c3nnc(C)n3-4)C2)cc1)c1cccnc1 (stereo not drawn)	7.10	1	> 10	1.35	7.34	> 10
Cc1nnc2n1-c1sc3c(c1C(c1ccccc1Cl)=NC2C)CCN(Cc1cccc(/C(=N\OCCCCC(=O)OCCN2CCOCC2)c2cccnc2)c1)C3 (stereo not drawn)	6.82	0.77	> 10	0.54	7.09	8.9
CCOC(=O)CCCCO/N=C(/c1cccnc1)c1cccc(CCCCN2CCc3c(sc4c3C(c3ccccc3Cl)=NC(C)c3nnc(C)n3-4)C2)c1 (stereo not drawn)	7.68	0.53	> 10	0.38	7.27	6.9
Cc1nnc2n1-c1sc3c(c1C(c1ccccc1Cl)=NC2C)CCN(Cc1cccc(/C(=N\OCCCCC(=O)O)c2cccnc2)c1)C3 (stereo not drawn)	7.62	1	> 10	0.47	6.01	10
CCOC(=O)CCCCO/N=C(/c1cccnc1)c1ccccc1C(=O)N1CCc2c(sc3c2C(c2ccccc2Cl)=NC(C)c2nnc(C)n2-3)C1 (stereo not drawn)	< 6.00	> 1	> 10	2.4	6.70	–
CCOC(=O)CCCCO/N=C(\c1ccc(C(=O)N2CCc3c(sc4c3C(c3ccccc3Cl)=NC(C)c3nnc(C)n3-4)C2)cc1)c1cccnc1 (stereo not drawn)	–	> 1	0.5	0.2	7.00	–
CCOC(=O)CCCCO/N=C(/c1cccnc1)c1cccc(C(=O)N2CCc3c(sc4c3C(c3ccccc3Cl)=NC(C)c3nnc(C)n3-4)C2)c1 (stereo not drawn)	–	> 1	2.3	0.47	7.22	–
CCCNC(=O)CCCCO/N=C(/c1cccnc1)c1cccc(CN2CCc3c(sc4c3C(c3ccccc3Cl)=NC(C)c3nnc(C)n3-4)C2)c1 (stereo not drawn)	6.27	> 1	> 10	0.54	7.15	–
CCOC(=O)CCCCO/N=C(/c1cccnc1)c1cccc(CN2CCc3c(sc4c3C(c3ccccc3Cl)=NC(C)c3nnc(C)n3-4)C2)c1 (stereo not drawn)	7.23	0.1	> 10	0.2	7.33	> 10
